Published values pooled from the literature.
Protocols differ between the studies behind these lines. pIC50, pKd, pKi: −log10 of the molar value.
tspO: tspO (Cereibacter sphaeroides, UniProt Q9RFC8)
TMEM97: Sigma intracellular receptor 2 (TMEM97, Homo sapiens, UniProt Q5BJF2)
Serine protease HTRA1 S328A: Serine protease HTRA1 (Homo sapiens, UniProt Q92743, S328A)
PTGS2: Prostaglandin G/H synthase 2 (PTGS2, Homo sapiens, UniProt P35354)

| Structure (SMILES) | target | observed | action | technique | pH | measurement | result |
| --- | --- | --- | --- | --- | --- | --- | --- |
| COc1cc(Nc2ncc(F)c(Nc3ccc4c(n3)NC(=O)C(C)(C)O4)n2)cc(OC)c1OC | UDP-glucuronosyltransferase 1A1 (UGT1A1, Homo sapiens, UniProt P22309) | enzyme activity | inhibitor |  |  | pIC50 | 6.80 |
| COc1cc(/C=C/C(=O)CC(=O)/C=C/c2ccc(O)c(OC)c2)ccc1O | tspO | binding |  | fluorescence |  | pKd | 5.85 |
| Cc1c(-c2ccccc2)no[n+]1[O-] | Thioredoxin glutathione reductase (Schistosoma mansoni, UniProt Q962Y6) | enzyme activity | inhibitor |  |  | pIC50 | < 4.30 |
| COc1cc2c(cc1OC)C(=O)C(CC1CCN(Cc3ccccc3)CC1)C2 (stereo not drawn) | TMEM97 | ligand displacement |  | radioligand |  | pKi | 7.08 |
| CC(C)C[C@H](NC(=O)CNC(=O)[C@H](C)NC(=O)c1ccc(S(=O)(=O)NC[C@H]2O[C@@H](C)[C@@H](O)[C@@H](O)[C@@H]2O)cc1)C(=O)N[C@@H](C)C(=O)N[C@H]1CCN(c2cc3c(cc2F)c(=O)c(C(=O)O)cn3C2CC2)C1 | Fucose-binding lectin PA-IIL (lecB, Pseudomonas aeruginosa, UniProt Q9HYN5) | ligand displacement |  | FP |  | pKi | 5.84 |
| CN(C)CCOC(C)(c1ccccc1)c1ccccn1 (stereo not drawn) | TMEM97 | ligand displacement |  | radioligand |  | pKi | < 5.00 |
| CC[C@H](C)[C@H](NC(=O)[C@H](Cc1c[nH]c2ccccc12)NC(=O)[C@H](C)NC(=O)[C@H](C)NC(=O)[C@H](Cc1ccc(O)cc1)NC(=O)[C@@H](N)CO)C(=O)N[C@@H](CC(=O)O)C(=O)N[C@H](C(=O)N[C@@H](CCC(=O)O)C(=O)N[C@@H](CO)C(=O)N[C@@H](CC(C)C)C(=O)O)C(C)C | Serine protease HTRA1 S328A | binding |  | ITC | pH 8 | pKd | 4.36 |
| COc1cc(C(=O)N2CC[C@@H](O)[C@@H](N)C2)cc2nc(-c3cc4ccccc4n3CC3CC3)n(C)c12 | PTGS2 | enzyme activity | inhibitor |  |  | pIC50 | < 4.00 |
| CC[C@H](C)[C@H](NC(=O)[C@H](Cc1c[nH]c2ccccc12)NC(=O)[C@H](C)NC(=O)[C@H](C)NC(=O)[C@H](Cc1ccc(O)cc1)NC(=O)[C@@H](N)CO)C(=O)N[C@@H](CC(=O)O)C(=O)N[C@H](C(=O)N[C@@H](CCC(=O)O)C(=O)N[C@@H](CC(=O)O)C(=O)N[C@@H](CC(C)C)C(=O)O)C(C)C | Serine protease HTRA1 S328A | binding |  | ITC | pH 8 | pKd | 4.47 |
| CC(C)C[C@H](NC(=O)[C@H](Cc1ccccc1)NC(=O)c1cnccn1)B(O)O | Dipeptidyl peptidase 2 (Homo sapiens, UniProt Q9UHL4) | enzyme activity | inhibitor |  |  | pIC50 | 5.07 |
| O=C1Nc2ccccc2/C1=C/c1cn(-c2nc(Cl)nc(N3CCOCC3)n2)c2ccccc12 | PTGS2 | enzyme activity | inhibitor |  |  | pIC50 | 5.70 |
| COc1ncccc1-c1cnn2ccc(N3CCN(C(=O)OC(C)C)CC3)nc12 | Acetylcholine receptor subunit alpha (CHRNA1, Homo sapiens, UniProt P02708) | ion current | inhibitor |  |  | pIC50 | 4.92 |
| Cc1c2ccncc2c(C)c2c1[nH]c1ccccc12 | TMEM97 | ligand displacement |  | radioligand |  | pKi | < 5.00 |
| NC[C@@H]1[C@H]2CN3C(=O)c4cccn4[C@@H]4NC(N)=N[C@@]43[C@@H]2[C@]2(N=C(N)N[C@H]2O)[C@H]1Cl (single isomer, unassigned) | Proteasome subunit beta type-8, chymotrypsin-like site (PSMB8, Homo sapiens, UniProt P28062) | enzyme activity | inhibitor |  |  | pIC50 | 5.55 |
| CC1CCN(CCCC(=O)c2ccc(F)cc2)CC1 | TMEM97 | ligand displacement |  | radioligand |  | pKi | 6.94 |
| C=CC1=C(C)/C(=C/c2[nH]c(Cc3[nH]c(/C=C4\NC(=O)C(C)=C4C=C)c(C)c3CCC(=O)O)c(CCC(=O)O)c2C)NC1=O | tspO | binding |  | fluorescence |  | pKd | 5.33 |
| CC(C)C[C@H](NC(=O)[C@H](CO)NC(=O)[C@H](CCC(=O)O)NC(=O)[C@@H](NC(=O)[C@H](CC(C)C)NC(=O)[C@H](CC(=O)O)NC(=O)[C@H](CC(=O)O)NC(=O)[C@H](CC(=O)O)NC(=O)[C@@H](NC(=O)[C@H](Cc1c[nH]c2ccccc12)NC(=O)[C@@H](N)CCC(=O)O)[C@@H](C)O)C(C)C)C(=O)O | Serine protease HTRA1 S328A | binding |  | ITC | pH 8 | pKd | 4.40 |
| COc1cc2c(cc1OC)CN(CCc1ccc(NC(=O)c3cc(OC)c(OC)cc3NC(=O)c3cnc4ccccc4c3)cc1)CC2 | TMEM97 | ligand displacement |  | radioligand |  | pKi | 7.75 |
